Test [1] relates to HL-60. Nature of the test: Efficacy expressed as maximal stimulation of GTP hydrolysis in HL-60 membranes at a concentration 10 uM. The format is functional, Homo sapiens. A digest of the protocol: (§1)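 HL-60 cells grown in suspension, differentiated toward neutrophil-like cells with dibutyryl-cAMP (0.2 mM) for 48 h; membranes prepared and steady-state GTP hydrolysis measured with [γ-32P]GTP over increasing compound concentrations. Triplicate determinations, at least three independent experiments. Efficacy = maximal stimulation above basal activity, at the concentration giving maximal stimulation; pEC50 = -log half-maximal concentration, means ± SD.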

The test system of test [2] is HL-60. Nature of the test: -log of the half-maximal concentration for stimulation of GTPase in HL-60 membrane (sensitive to PTX). The format is functional. The conditions noted are these: Homo sapiens. The essentials:
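Differentiated HL-60 cells (dibutyryl-cAMP 0.2 mM, 48 h) incubated overnight with pertussis toxin (200 ng/mL) or left untreated; membranes prepared and steady-state [γ-32P]GTP hydrolysis measured across increasing concentrations. PTX sensitivity judged by comparing treated with control membranes. Triplicates; pEC50 = -log half-maximal concentration, mean ± SD.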

Test [3] concerns HL-60. Nature of the test: Efficacy expressed as maximal stimulation of GTP hydrolysis in HL-60 membranes at a concentration 30 uM. The test is classed as functional, Homo sapiens. A digest of the protocol: as §1
Test [4] has as its system HL-60. Put plainly: -log of the half-maximal concentration for stimulation of GTPase in HL-60 membrane. The settings on record: Homo sapiens. The format is functional. The essentials:
as §1

For test [5], the system named is HL-60. Put plainly: Efficacy expressed as maximal stimulation of GTP hydrolysis in HL-60 membranes at a concentration 5 uM. The test is classed as functional, Homo sapiens. The essentials: as §1
The subject of test [6] is HL-60. Nature of the test: Efficacy expressed as maximal stimulation of GTP hydrolysis in HL-60 membranes at a concentration 3 uM. The format is functional, Homo sapiens. A digest of the protocol: as §1
For test [7], the system named is HL-60. Put plainly: Efficacy expressed as maximal stimulation of GTP hydrolysis in HL-60 membranes at a concentration 2 uM. The test is classed as functional, Homo sapiens. A digest of the protocol: as §1
The subject of test [8] is HL-60. Nature of the test: Efficacy expressed as maximal stimulation of GTP hydrolysis in HL-60 membranes at a concentration 0.75 uM. The format is functional, Homo sapiens. The essentials: as §1
Test [9] concerns HL-60. Nature of the test: Efficacy expressed as maximal stimulation of GTP hydrolysis in HL-60 membranes at a concentration 20 uM. The format is functional, Homo sapiens. A digest of the protocol:
as §1

The test system of test [10] is HL-60. Put plainly: Efficacy expressed as maximal stimulation of GTP hydrolysis in HL-60 membranes at a concentration 7.5 uM. The test is classed as functional, Homo sapiens. A digest of the protocol:
as §1

The subject of test [11] is HL-60. Put plainly: Efficacy expressed as maximal stimulation of GTP hydrolysis in HL-60 membranes at a concentration 300 uM. The format is functional, Homo sapiens. The essentials:
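Steady-state GTP hydrolysis of the membranes was measured over increasing compound concentrations in triplicate, across at least three independent experiments. Efficacy is the maximal stimulation above basal activity, with the concentration giving that maximum reported.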

The target of test [12] is Histamine H1 receptor (Cavia porcellus) (UniProt P31389). Nature of the test: Histamine activity against H1 receptor of guinea pig ileum. The test is classed as tissue-based.
In test [13] the target is Histamine H3 receptor (Cavia porcellus) (UniProt Q9JI35). Put plainly: Histamine activity against Histamine H3 receptor of guinea pig ileum. The format is tissue-based.
Test [14] deals with Histamine H1 receptor (Cavia porcellus) (UniProt P31389). Nature of the test: Histamine activity against Histamine H1 receptor of guinea pig ileum. The format is tissue-based.
Test [15] concerns the target Muscarinic acetylcholine receptor M3 (Cavia porcellus) (UniProt Q8VH26). Nature of the test: Affinity towards Muscarinic acetylcholine receptor M3 in guinea pig ileum. The format is tissue-based.
The target of test [16] is Histamine H2 receptor (Cavia porcellus) (UniProt P47747). Put plainly: Histamine activity against Histamine H2 receptor of guinea pig atrium. The format is tissue-based. The conditions noted are these: Cardiac atrium.

Consider 21 compounds from ChEMBL document CHEMBL1130158, “Alkyl-substituted amino acid amides and analogous di- and triamines: new non-peptide G protein activators” (J Med Chem, 1997).

pEC50: −log10 of the molar value.

Histamine H1 receptor (Cavia porcellus), sequence (P31389 whole entry): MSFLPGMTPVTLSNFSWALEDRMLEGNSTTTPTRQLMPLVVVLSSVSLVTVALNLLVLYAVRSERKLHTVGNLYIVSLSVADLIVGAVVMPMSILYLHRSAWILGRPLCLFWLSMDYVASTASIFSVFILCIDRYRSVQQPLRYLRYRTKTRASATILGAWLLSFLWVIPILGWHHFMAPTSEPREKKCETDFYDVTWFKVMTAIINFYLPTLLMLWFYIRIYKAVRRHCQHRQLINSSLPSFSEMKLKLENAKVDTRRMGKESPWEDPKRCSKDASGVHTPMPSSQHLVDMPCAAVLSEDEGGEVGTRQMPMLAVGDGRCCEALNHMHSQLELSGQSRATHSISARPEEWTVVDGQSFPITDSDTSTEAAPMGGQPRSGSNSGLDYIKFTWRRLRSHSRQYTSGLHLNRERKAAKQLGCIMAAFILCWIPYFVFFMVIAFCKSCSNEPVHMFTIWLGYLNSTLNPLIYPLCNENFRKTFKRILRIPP
Muscarinic acetylcholine receptor M3 (Cavia porcellus), sequence (Q8VH26 1-587): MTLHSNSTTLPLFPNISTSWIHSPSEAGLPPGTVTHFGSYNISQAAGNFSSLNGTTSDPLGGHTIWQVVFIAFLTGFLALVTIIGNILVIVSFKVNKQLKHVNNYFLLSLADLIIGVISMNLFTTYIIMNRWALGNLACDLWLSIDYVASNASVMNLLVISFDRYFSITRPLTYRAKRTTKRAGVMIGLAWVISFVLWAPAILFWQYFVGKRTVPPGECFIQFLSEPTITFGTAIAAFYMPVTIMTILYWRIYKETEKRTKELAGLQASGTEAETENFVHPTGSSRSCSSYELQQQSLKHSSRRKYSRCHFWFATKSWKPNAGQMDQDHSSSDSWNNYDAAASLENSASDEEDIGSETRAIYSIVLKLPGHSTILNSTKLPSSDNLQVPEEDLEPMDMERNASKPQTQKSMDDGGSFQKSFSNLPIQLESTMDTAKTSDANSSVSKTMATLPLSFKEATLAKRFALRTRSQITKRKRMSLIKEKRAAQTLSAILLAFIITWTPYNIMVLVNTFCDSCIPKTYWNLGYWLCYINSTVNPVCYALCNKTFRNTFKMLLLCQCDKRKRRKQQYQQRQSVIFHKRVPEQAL
Histamine H2 receptor (Cavia porcellus), sequence (P47747 whole entry): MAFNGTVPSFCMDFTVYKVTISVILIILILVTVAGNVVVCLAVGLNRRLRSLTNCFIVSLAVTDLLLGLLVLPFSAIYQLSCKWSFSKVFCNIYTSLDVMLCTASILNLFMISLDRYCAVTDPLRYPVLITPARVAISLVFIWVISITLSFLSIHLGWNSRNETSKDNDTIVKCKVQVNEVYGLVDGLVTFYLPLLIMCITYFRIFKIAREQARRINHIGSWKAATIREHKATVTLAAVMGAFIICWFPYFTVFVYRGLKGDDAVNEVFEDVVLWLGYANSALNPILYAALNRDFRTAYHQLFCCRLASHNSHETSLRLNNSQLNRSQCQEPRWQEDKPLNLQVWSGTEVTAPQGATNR
Histamine H3 receptor (Cavia porcellus), sequence (Q9JI35 whole entry): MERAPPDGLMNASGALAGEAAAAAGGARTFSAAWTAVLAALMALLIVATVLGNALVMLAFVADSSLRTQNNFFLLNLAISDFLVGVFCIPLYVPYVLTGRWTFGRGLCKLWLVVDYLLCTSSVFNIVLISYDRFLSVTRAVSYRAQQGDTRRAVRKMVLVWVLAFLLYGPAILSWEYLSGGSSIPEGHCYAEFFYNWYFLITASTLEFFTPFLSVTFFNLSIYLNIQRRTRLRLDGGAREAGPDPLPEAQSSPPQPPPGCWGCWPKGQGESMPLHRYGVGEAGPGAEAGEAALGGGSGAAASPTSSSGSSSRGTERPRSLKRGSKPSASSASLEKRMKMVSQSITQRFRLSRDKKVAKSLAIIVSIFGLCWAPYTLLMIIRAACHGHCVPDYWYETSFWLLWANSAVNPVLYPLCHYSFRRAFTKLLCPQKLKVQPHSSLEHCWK

What is called pEC50 is the negative decadic logarithm of the EC50, by convention in mol/L. In the test with HL-60 [1], `CC[C@H](C)[C@H](N)C(=O)N[C@@H](CC(N)=O)C(=O)N[C@@H](CC(C)C)C(=O)N[C@@H](CCCCN)C(=O)N[C@@H](C)C(=O)N[C@@H](CC(C)C)C(=O)N[C@@H](C)C(=O)N[C@@H](C)C(=O)N[C@@H](CC(C)C)C(=O)N[C@@H](C)C(=O)N[C@@H](CCCCN)C(=O)N[C@@H](CCCCN)C(=O)N[C@H](C(=O)N[C@@H](CC(C)C)C(N)=O)[C@@H](C)CC` yielded an Efficacy of 100%. Moreover, the pEC50 with HL-60 [2] is 5.50.
Compound `CCCCCCCCCCCCNC(=O)[C@@H](N)CCC(N)=O` yielded an Efficacy in the test on HL-60 [3] of 110%. In the test with HL-60 [4], this compound gave a pEC50 of 5.10.
In the test with HL-60 [5], `CCCCCCCCCCCCNCCN` showed an Efficacy of 92%. Besides, the negative logarithm of the EC50 (pEC50) in the test on HL-60 [4] is 6.00.
`CCCCCCCCCCCCNCC(N)CCN` (stereo unspecified) displayed an Efficacy in the test on HL-60 [6] of 128%. For the same compound, in the test with HL-60 [4], the pEC50 is 6.20.
In the case of `CCCCCCCCCCCCNCC(N)CCCCN` (stereo unspecified), the Efficacy with HL-60 [7] is on record as 120%. In the test on HL-60 [2], this compound showed a pEC50 of 6.30.
Consider `CCCCCCCCCCCCCCCCNCC(N)CCCCN` (stereo unspecified), for which, in the test on HL-60 [8], the Efficacy is reported as 84%. In the test on HL-60 [2], this compound had a pEC50 of 6.60.
Consider `CCCCCCCCCCCCNC(=O)C(N)CCN` (stereo unspecified), for which the Efficacy in the test on HL-60 [1] was 105%. This compound also showed a negative-log EC50 (pEC50) with HL-60 [4] of 5.90.
In the case of `CCCCCCCCCCCCNC(=O)C(N)CN` (stereo unspecified), the Efficacy in the test on HL-60 [1] came to 131%. In the test with HL-60 [4], this compound showed a pEC50 of 5.60.
As to `CCCCCCCCCCCCNC(=O)[C@@H](N)CCCCN` [N-DODECYL LYSINE AMIDE], the Efficacy with HL-60 [5] came out at 116%. For the same compound, the pEC50 in the test on HL-60 [2] was 6.10.
For the compound `CCCCCCCCCCCCNC(=O)CNC(=O)CN`, the Efficacy in the test on HL-60 [3] is 120%. Further, in the test with HL-60 [4], the pEC50 is 5.30.
With `CCCCCCCCCCCCNC(=O)CN`, the Efficacy in the test with HL-60 [9] amounted to 100%. The same compound had a pEC50 in the test with HL-60 [4] of 5.40.
`CCCCCCCCCCCCNCCN=C(N)N`: the pEC50 in the test on HL-60 [4] is 6.00. Further, in the test with HL-60 [10], the Efficacy was 128%.
The compound `CCCCCCCCCCCCNC(=O)[C@@H](N)CCC/N=C(\N)N[N+](=O)[O-]` displayed an Efficacy with HL-60 [11] of 156%.
On to `CCCCCCCCCCCCNC(=O)C(N)CCCN` (stereo unspecified), for which the -Log K in [12] was found to be 5.3. In the test with HL-60 [1], this compound displayed an Efficacy of 117%. Moreover, the negative-log EC50 (pEC50) in the test on HL-60 [4] was 5.60.
In turn, `CCCCCCCCCCCCCCNCC(N)CCCCN` (stereo unspecified) gave an Efficacy in the test with HL-60 [8] of 117%. Also, the negative-log EC50 (pEC50) in the test on HL-60 [2] was 6.60.
With `CCCCCCCCCCCCNCC(N)CCCN` (stereo unspecified), the -Log K is less than 6 in test [13], 5.4 in test [14], 5.2 in [15] and 4.1 in [16]. The Efficacy in the test with HL-60 [5] is on record as 126%. This compound showed a negative logarithm of the EC50 (pEC50) with HL-60 [4] of 6.00.
As to `CCCCCCCCCCCCNC(=O)[C@@H](N)CCCN=C(N)N`, the pEC50 in the test with HL-60 [4] was 6.10. Moreover, in the test with HL-60 [10], the Efficacy is given as 92%.
Turning to `CCCCCCCCCCCCCCNC(=O)[C@@H](N)CCCCN`, in the test on HL-60 [6], the Efficacy is given as 100%. The pEC50 with HL-60 [2] is 6.30.
The compound `CCCCCCCCCCCCNC(=O)[C@@H](N)Cc1c[nH]cn1` yielded an Efficacy in the test with HL-60 [9] of 125%. The same compound showed a pEC50 with HL-60 [4] of 5.50.
`CCCCCCCCCCCCNC(=O)[C@H](N)CCCCN` came in with an Efficacy in the test with HL-60 [5] of 108%. This compound showed a pEC50 in the test with HL-60 [2] of 6.10.
Take `CCCCCCCCCCCCCCCCNC(=O)[C@@H](N)CCCCN` [LYCETAMINE]: the Efficacy with HL-60 [7] was found to be 90%. In the test on HL-60 [2], this compound gave a pEC50 of 6.30.
